The results in this text go back to ChEMBL document CHEMBL2321728, “Vectorization efforts to increase Gram-negative intracellular drug concentration: a case study on HldE-K inhibitors” (J Med Chem, 2013).

For orientation: MIC means the lowest concentration found to suppress growth. The term IC50 denotes the concentration at which inhibition is half-maximal.

For test [1], the system named is Escherichia coli. In words: Antimicrobial activity against wild type Escherichia coli K1 measured after overnight incubation by serial dilution method in presence of erythromycin. It counts as functional.
In test [2] the test system is Escherichia coli. Put plainly: Antimicrobial activity against acrAB, tolC-deficient Escherichia coli str. K-12 substr. MG1655 measured after overnight incubation by serial dilution method in presence of erythromycin. It counts as functional.
Test [3] in a line: Inhibition of Escherichia coli HldE-kinase preincubated for 30 mins prior to substrate addition measured after 30 mins by luminescence assay. The procedure, abridged: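 E. coli HldE (3 nM) preincubated with inhibitor for 30 min at room temperature in pH 7.5 Hepes buffer with MnCl2, KCl, Triton X-100, DTT and MBP. Reaction started with 0.2 μM β-heptose 7-phosphate and 0.2 μM ATP, run 30 min at room temperature. Remaining ATP measured by luciferase/luciferin luminescence. IC50 from 6–10 concentrations fitted to a Langmuir model.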

Test [4] relates to Escherichia coli. In words: Antimicrobial activity against tolC-deficient Escherichia coli K1 assessed as inhibition of LPS biosynthesis at 32 ug/ml after 5 hrs by SDS-PAGE analysis. It counts as functional, organism-based. The procedure, abridged:
(§1)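 LB-grown exponential cells (OD about 0.15) diluted to 5 × 10^5 CFU/mL and exposed to compound (water/DMSO 50/50) at 37 °C for about 5 h, to OD 0.2–0.4. OD-normalized pellets lysed in SDS/β-mercaptoethanol at 95–100 °C, then proteinase K 1 h at 55 °C. LPS resolved by 16% SDS-PAGE and silver stained.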

Test [5] deals with Escherichia coli. Put plainly: Antimicrobial activity against tolC-deficient Escherichia coli K1 measured after overnight incubation by serial dilution method in presence of erythromycin. The format is functional.
The subject of test [6] is Escherichia coli. Put plainly: Antimicrobial activity against acrAB, tolC-deficient Escherichia coli str. K-12 substr. MG1655 measured after overnight incubation by serial dilution method in presence of erythromycin in iron depleted medium. It counts as functional. The procedure, abridged:
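MIC in M9 medium supplemented with D-glucose, thiamine, casein and apotransferrin (M9S), which is the iron-depleted medium. Erythromycin at 0.13 μg/mL. Inoculum 5 × 10^5 CFU/mL. Compound serial dilutions in 2% DMSO, overnight at 35 °C, visual read-out.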

The test system of test [7] is Escherichia coli. In words: Antimicrobial activity against wild type Escherichia coli K1 after overnight incubation by checkerboard assay. The format is functional. The procedure, abridged: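 Checkerboard against E. coli K1 (018:K1:H7) wild type. Early to log phase preculture suspended in ca-MHB to a final inoculum of 5 × 10^5 CFU/mL. Combined serial dilutions of kanamycin, the unvectorized inhibitor or bis(3-aminopropyl)amine with erythromycin, in 2% DMSO. Incubated overnight at 35 °C; MIC of each combination read by visual inspection.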

In test [8] the test system is Escherichia coli. Put plainly: Antimicrobial activity against wild type Escherichia coli K1 assessed as inhibition of LPS biosynthesis at 30 ug/ml after 5 hrs by SDS-PAGE analysis. It counts as functional, organism-based. The procedure, abridged:
as §1

Active and inactive are the calls of the source. No cut-off for these calls is given here.

For `Cc1cc(NCCN(C)C)cc(C)c1-c1cnnc(NCc2nc3cc(O)ccc3s2)n1`, the MIC was > 64 mg/L in test [1] and 16 mg/L in test [2]. This compound also came in with an IC50 in test [3] of 0.78 µM.

With `NCCNCCNC(=O)COc1ccc2sc(CNc3nncc(-c4c(Cl)cccc4Cl)n3)nc2c1`, the inhibition entry in test [4] is “inactive”. The MIC in test [5] amounted to 8 mg/L; in test [1], 32 mg/L. For the same compound, the concentration for half-maximal inhibition (IC50) in test [3] was determined as 0.11 µM.

Regarding `O=C(NCCOc1ccc2sc(CNc3nncc(-c4c(Cl)cccc4Cl)n3)nc2c1)[C@@H]1CSC(c2ccccc2O)=N1`, the minimal inhibitory concentration (MIC) in test [1], in test [6] and in test [2] was > 32 mg/L throughout. For the same compound, in test [3], the IC50 is 0.66 µM.

Take `O=S(=O)(NCCOc1ccc2sc(CNc3nncc(-c4c(Cl)cccc4Cl)n3)nc2c1)c1ccc(O)c(O)c1`: the minimal inhibitory concentration (MIC) in test [1] is > 64 mg/L; in test [6], 2 mg/L; in test [2] it was 4 mg/L. In test [3], this compound showed a half-maximal inhibitory concentration (IC50) of 0.033 µM.

For `NCCN(CCN)CCNC(=O)COc1ccc2sc(CNc3nncc(-c4c(Cl)cccc4Cl)n3)nc2c1`, the inhibition result in test [4] was “inactive”. Moreover, the MIC in test [5] was 4 mg/L; in test [1], 8 mg/L. Besides, in test [3], the IC50 was determined as 0.58 µM.

Take `O=C(O)COc1ccc2sc(CNc3nncc(-c4c(Cl)cccc4Cl)n3)nc2c1`: the minimum inhibitory concentration (MIC) in test [1] was > 64 mg/L. The IC50 in test [3] is 0.019 µM.

With `COc1ccc2sc(CNc3nncc(-c4c(C)cc(NCCN(C)C)cc4C)n3)nc2c1`, the MIC was > 64 mg/L in test [1] and 32 mg/L in test [2]. This compound registered an IC50 in test [3] of 0.082 µM.

Take `Cc1cc(NCCN(C)C)cc(C)c1-c1cnnc(NCc2nc3cc(OCCN)ccc3s2)n1`: the inhibition entry in test [4] was “inactive”. The minimal inhibitory concentration (MIC) in test [5] and in test [1] was > 64 mg/L each time. Moreover, the IC50 in test [3] turned out to be 1.4 µM.

As for `COc1ccc2sc(CNc3nncc(-c4c(C)cccc4O)n3)nc2c1`, in test [3], it took 0.069 µM to reach half-maximal inhibition (IC50).

Turning to `CC[C@H]1OC(=O)[C@H](C)[C@@H](O[C@H]2C[C@@](C)(OC)[C@@H](O)[C@H](C)O2)[C@H](C)[C@@H](O[C@@H]2O[C@H](C)C[C@H](N(C)C)[C@H]2O)[C@](C)(O)C[C@@H](C)C(=O)[C@H](C)[C@@H](O)[C@]1(C)O` [ERYTHROMYCIN], in test [7], the minimum inhibitory concentration (MIC) is 16 mg/L.

For `CN1CCN(CCOc2ccc3sc(CNc4nncc(-c5c(Cl)cccc5Cl)n4)nc3c2)CC1`, the inhibition entry in test [4] is “inactive”. Further, the minimum inhibitory concentration (MIC) in test [5] is 32 mg/L; in test [1], > 64 mg/L. The same compound displayed an IC50 in test [3] of 0.11 µM.

Regarding `NC[C@H]1O[C@H](O[C@H]2[C@H](O)[C@@H](O[C@H]3O[C@H](CO)[C@@H](O)[C@H](N)[C@H]3O)[C@H](N)C[C@@H]2N)[C@H](O)[C@@H](O)[C@@H]1O` [KANAMYCIN], the minimal inhibitory concentration (MIC) in test [7] came out at 8 mg/L.

Turning to `NCCCN(CCCN)CCOc1ccc2sc(CNc3nncc(-c4c(Cl)cccc4Cl)n3)nc2c1`, the inhibition result in test [4] was “inactive”. Also, the minimal inhibitory concentration (MIC) turned out to be 2 mg/L in test [5] and 4 mg/L in test [1]. For the same compound, the half-inhibitory concentration (IC50) in test [3] was 0.63 µM.

`CN(C)CC(CN(C)C)NC(=O)COc1ccc2sc(CNc3nncc(-c4c(Cl)cccc4Cl)n3)nc2c1`: the inhibition result in test [4] was “inactive”. For the same compound, the values for the MIC in test [5] and in test [1] were 32 mg/L and > 64 mg/L, respectively. Further, in test [3], the half-maximal inhibitory concentration (IC50) stood at 0.42 µM.

Turning to `Cn1nc(O)c(=O)nc1SCCOc1ccc2sc(CNc3nncc(-c4c(Cl)cccc4Cl)n3)nc2c1`, the minimum inhibitory concentration (MIC) in test [1] was > 64 mg/L; in test [6], 1 mg/L; in test [2], 2 mg/L. The same compound had an IC50 in test [3] of 0.025 µM.

`O=C(NCCOc1ccc2sc(CNc3nncc(-c4c(Cl)cccc4Cl)n3)nc2c1)c1cc(=O)c(O)co1`: the results for the minimal inhibitory concentration (MIC) in test [1], in test [6] and in test [2] were > 64 mg/L, 2 mg/L and > 64 mg/L, respectively. Also, in test [3], the IC50 turned out to be 0.071 µM.

On to `CS(=O)(=O)NC(=O)COc1ccc2sc(CNc3nncc(-c4c(Cl)cccc4Cl)n3)nc2c1`, for which the MIC is > 64 mg/L in test [1], 16 mg/L in test [6] and 16 mg/L in test [2]. For the same compound, the concentration for half-maximal inhibition (IC50) in test [3] came out at 0.016 µM.

Turning to `Cc1cc(NC(=O)CN(C)C)cc(C)c1-c1cnnc(NCc2nc3cc(O)ccc3s2)n1`, the MIC is > 64 mg/L in test [1] and 16 mg/L in test [2]. In test [3], this compound came in with an IC50 of 0.88 µM.

As to `NC[C@H]1O[C@H](O[C@H]2[C@H](O)[C@@H](O[C@H]3O[C@H](Cn4cc(CNC(=O)COc5ccc6sc(CNc7nncc(-c8c(Cl)cccc8Cl)n7)nc6c5)nn4)[C@@H](O)[C@H](N)[C@H]3O)[C@H](N)C[C@@H]2N)[C@H](O)[C@@H](O)[C@@H]1O`, in test [8], the inhibition result was “inactive”. In addition, the MIC in test [5] stood at 2 mg/L; in test [1], 8 mg/L; in test [2], 4 mg/L. The compound further displayed a concentration for half-maximal inhibition (IC50) in test [3] of 0.098 µM.

Take `O=C(COc1ccc2sc(CNc3nncc(-c4c(Cl)cccc4Cl)n3)nc2c1)NCCO`: the inhibition entry in test [4] is “Active”. Moreover, the MIC in test [1] is > 64 mg/L. Also, half-maximal inhibition in test [3] (IC50) required 0.055 µM.

As to `O=C(COc1ccc2sc(CNc3nncc(-c4c(Cl)cccc4Cl)n3)nc2c1)NO`, the MIC in test [1] was > 64 mg/L; in test [6], 1 mg/L; in test [2], 2 mg/L. The same compound had an IC50 in test [3] of 0.001 µM.

With `CCN1CCN(C(=O)NCCOc2ccc3sc(CNc4nncc(-c5c(C)cccc5O)n4)nc3c2)C(=O)C1=O`, the MIC was > 32 mg/L in test [1], 8 mg/L in test [6] and > 32 mg/L in test [2]. This compound yielded a 50% inhibitory concentration (IC50) in test [3] of 0.52 µM.

For `NCCCN(CCCN)C(=O)COc1ccc2sc(CNc3nncc(-c4c(Cl)cccc4Cl)n3)nc2c1`, the inhibition result in test [4] was “inactive”. Besides, the minimum inhibitory concentration (MIC) in test [5] was 4 mg/L; in test [1], 8 mg/L. For the same compound, the 50% inhibitory concentration (IC50) in test [3] turned out to be 0.51 µM.

With `O=C(COc1ccc2sc(CNc3nncc(-c4c(Cl)cccc4Cl)n3)nc2c1)OCc1cc(=O)c(O)cn1O`, the figures for the MIC in test [1], in test [6] and in test [2] were > 64 mg/L, 32 mg/L and > 64 mg/L, respectively. This compound also returned an IC50 in test [3] of 0.03 µM.
